Measured values reported in ChEMBL document CHEMBL1125376, “Class III antiarrhythmic activity of novel substituted 4-[(methylsulfonyl)amino]benzamides and sulfonamides” (J Med Chem, 1992).

Experiments:
[1] = tested on: Canis familiaris; assay: Mean arterial pressure, after intravenous administration in open-chest anesthetized dogs at dose of 0.05 mg/kg; type: functional, Canis lupus familiaris, Artery; conditions: dose 5.0 mg/kg, in the assay text read “5.0 mg/kg” for “0.05 mg/kg”
Outline: (§1)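 Mongrel dogs, pentobarbital-anesthetized (30 mg/kg iv plus 5 mg/kg per h), open chest. Compound given iv. Atrial and ventricular effective refractory periods and conduction times measured during pacing at 300 ms, along with heart rate and mean arterial pressure. Two doses per compound, chosen from dose-response runs. Values are % change from predrug, mean ± SE.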

[2] = tested on: Canis familiaris; assay: Mean arterial pressure, after intravenous administration in open-chest anesthetized dogs at dose of 0.5 mg/kg; type: functional, Canis lupus familiaris, Artery; conditions: dose 10.0 mg/kg, in the assay text read “10.0 mg/kg” for “0.5 mg/kg”; outline: as §1
[3] = species on record: Canis familiaris; assay: Effect on the transmembrane potential of dog Purkinje fibers paced at a basic cycle length of stimulation of 1000 ms, repolarization time to -60 mV; type: functional; conditions: Canis lupus familiaris; Purkinje fiber
Outline: (§2)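 Purkinje fiber bundles were taken from pentobarbital-anesthetized mongrel dogs. They were superfused at 37.5-38.0 °C with Tyrode's (mM: NaCl 138, KCl 4, CaCl2 2, NaHCO3 24, MgCl2 0.5, Na2HPO4 1.8, dextrose 5) gassed with 95% O2-5% CO2, pH 7.3-7.4. Stimulation used 2.0 ms pulses at twice threshold. Fibers were equilibrated ≥1 h before drug. Action potentials were recorded at 4-6 sites and averaged per fiber.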

[4] = tested on: Canis familiaris; assay: Atrial effective refractory period, after intravenous administration in open-chest anesthetized dogs at dose of 10.0 mg/kg
[5] = tested on: Canis familiaris; assay: Ventricular effective refractory period, after intravenous administration in open-chest anesthetized dogs at dose of 0.5 mg/kg; type: functional, Canis lupus familiaris, Heart; conditions: dose 10.0 mg/kg, in the assay text read “10.0 mg/kg” for “0.5 mg/kg”; outline: as §1
[6] = tested on: Canis familiaris; assay: Heart rate, after intravenous administration in open-chest anesthetized dogs at dose of 0.5 mg/kg; type: functional, Canis lupus familiaris; conditions: dose 10.0 mg/kg, in the assay text read “10.0 mg/kg” for “0.5 mg/kg”; outline: as §1
[7] = tested on: Canis familiaris; assay: Atrial conduction time, after intravenous administration in open-chest anesthetized dogs at dose of 10.0 mg/kg
[8] = species on record: Canis familiaris; assay: Effect on the transmembrane potential of dog Purkinje fibers paced at a basic cycle length of stimulation of 300 ms, repolarization time to -60 mV; type: functional; conditions: Canis lupus familiaris; Purkinje fiber; outline: as §2
[9] = species on record: Canis familiaris; assay: Effect on the transmembrane potential of dog Purkinje fibers paced at a basic cycle length of stimulation of 1000 ms, repolarization time to -60 mV, at a concentration of 0.3 uM; type: functional; conditions: Canis lupus familiaris, Purkinje fiber; outline: as §2
[10] = tested on: Canis familiaris; assay: Heart rate, after intravenous administration in open-chest anesthetized dogs at dose of 0.05 mg/kg; type: functional, Canis lupus familiaris; conditions: dose 5.0 mg/kg, in the assay text read “5.0 mg/kg” for “0.05 mg/kg”; outline: as §1
[11] = tested on: Canis familiaris; assay: Ventricular conduction time, after intravenous administration in open-chest anesthetized dogs at dose of 0.5 mg/kg; type: functional, Canis lupus familiaris, Heart; conditions: dose 10.0 mg/kg, in the assay text read “10.0 mg/kg” for “0.5 mg/kg”; outline: as §1
[12] = tested on: Canis familiaris; assay: Ventricular effective refractory period, after intravenous administration in open-chest anesthetized dogs at dose of 0.05 mg/kg; type: functional, Canis lupus familiaris, Heart; conditions: dose 5.0 mg/kg, in the assay text read “5.0 mg/kg” for “0.05 mg/kg”; outline: as §1
[13] = species on record: Canis familiaris; assay: Effect on the transmembrane potential of dog Purkinje fibers paced at a basic cycle length of stimulation of 300 ms, repolarization time to -60 mV at 0.3 uM concentration; type: functional; conditions: Canis lupus familiaris, Purkinje fiber; outline: as §2
[14] = Maximum rate of depolarization of the upstroke of the action potential at 3 uM concentration; parameters: unit not given beside the values
Outline: (§3)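 Purkinje fiber bundles from pentobarbital-anesthetized mongrel dogs, superfused at 37.5-38.0 °C with Tyrode's solution (95% O2-5% CO2, pH 7.3-7.4). Stimulation with 2.0 ms square pulses at 2× threshold. Fibers equilibrated at least 1 h before drug. Action potentials recorded at four to six sites, control vs drug, and averaged per fiber.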

[15] = tested on: Canis familiaris; assay: Effect on atrial effective refractory period, after intravenous administration in open-chest anesthetized dogs at dose of 1.0 mg/kg
[16] = species on record: Canis familiaris; assay: Effect on the transmembrane potential of dog Purkinje fibers paced at a basic cycle length of stimulation of 300 ms, repolarization time to -60 mV, at a concentration of 3 uM; type: functional; conditions: Canis lupus familiaris, Purkinje fiber; outline: as §2
[17] = species on record: Canis familiaris; assay: Effect on the transmembrane potential of dog Purkinje fibers paced at a basic cycle length of stimulation of 1000 ms, repolarization time to -60 mV, at a concentration of 3 uM; type: functional; conditions: Canis lupus familiaris, Purkinje fiber; outline: as §2
[18] = species on record: Canis familiaris; assay: Effect on the transmembrane potential of dog Purkinje fibers paced at a basic cycle length of stimulation of 1000 ms, repolarization time to -60 mV at 0.3 uM concentration; type: functional; conditions: Canis lupus familiaris, Purkinje fiber; outline: as §2
[19] = species on record: Canis familiaris; assay: Effect on the transmembrane potential of dog Purkinje fibers paced at a basic cycle length of stimulation of 1000 ms, repolarization time to -60 mV at 3 uM concentration; type: functional; conditions: Canis lupus familiaris, Purkinje fiber; outline: as §2
[20] = Maximum rate of depolarization of the upstroke of the action potentia at 3 uM concentration; outline: as §3
[21] = species on record: Canis familiaris; assay: Effect on the transmembrane potential of dog Purkinje fibers paced at a basic cycle length of stimulation of 300 ms, repolarization time to -60 mV at 3 uM concentration; type: functional; conditions: Canis lupus familiaris, Purkinje fiber; outline: as §2
[22] = tested on: Canis familiaris; assay: Effect on atrial conduction time, after intravenous administration in open-chest anesthetized dogs at dose of 1.0 mg/kg; type: functional, Canis lupus familiaris, Cardiac atrium
[23] = tested on: Canis familiaris; assay: Effect on ventricular effective refractory period, after intravenous administration in open-chest anesthetized dogs at dose of 5.0 mg/kg; type: functional, Canis lupus familiaris, Cardiac ventricle; outline: as §1
[24] = tested on: Canis familiaris; assay: Effect on ventricular conduction time, after intravenous administration in open-chest anesthetized dogs at dose of 5.0 mg/kg; type: functional, Canis lupus familiaris, Cardiac ventricle
[25] = tested on: Canis familiaris; assay: Effect on ventricular effective refractory period, after intravenous administration in open-chest anesthetized dogs at dose of 1.0 mg/kg; type: functional, Canis lupus familiaris, Cardiac ventricle; outline: as §1
[26] = tested on: Canis familiaris; assay: Effect on mean arterial pressure, after intravenous administration in open-chest anesthetized dogs at dose of 1.0 mg/kg; type: functional, Canis lupus familiaris, Artery
[27] = tested on: Canis familiaris; assay: Effect on ventricular conduction time, after intravenous administration in open-chest anesthetized dogs at dose of 1.0 mg/kg; type: functional, Canis lupus familiaris, Cardiac ventricle
[28] = tested on: Canis familiaris; assay: Effect on atrial effective refractory period, after intravenous administration in open-chest anesthetized dogs at dose of 1.0 mg/kg; type: functional, Canis lupus familiaris, Cardiac atrium
[29] = tested on: Canis familiaris; assay: Effect on mean arterial pressure, after intravenous administration in open-chest anesthetized dogs at dose of 5.0 mg/kg; type: functional, Canis lupus familiaris, Artery
[30] = tested on: Canis familiaris; assay: Effect on heart rate, after intravenous administration in open-chest anesthetized dogs at dose of 1.0 mg/kg; type: functional, Canis lupus familiaris
[31] = tested on: Canis familiaris; assay: Effect on heart rate, after intravenous administration in open-chest anesthetized dogs at dose of 5.0 mg/kg; type: functional, Canis lupus familiaris
[32] = tested on: Canis familiaris; assay: Effect on atrial conduction time, after intravenous administration in open-chest anesthetized dogs at dose of 5.0 mg/kg; type: functional, Canis lupus familiaris, Cardiac atrium
[33] = tested on: Canis familiaris; assay: Effect on atrial effective refractory period, after intravenous administration in open-chest anesthetized dogs at dose of 5.0 mg/kg; type: functional, Canis lupus familiaris, Cardiac atrium

In the case of CN(CCN1CCn2c1nc1ccccc12)S(=O)(=O)c1ccc(NS(C)(=O)=O)cc1.Cl, the Change [1] is reported as -9%, the Change [2] is reported as -8% and the APD60 [3] is reported as 30. The Change [4] was 66%, the Change [5] was 19% and the Change [6] was -24%. It also gave a Change [7] of 3%, an APD60 [8] of 16 and an APD60 [9] of 30. For the same compound, the Change [10] was -15%, the Change [11] was -5% and the Change [12] was 18%.

Cl.Cn1c(N2CCN(C(=O)c3ccc(NS(C)(=O)=O)cc3)CC2)nc2ccccc21 showed an APD60 [13] of 6, a Vmax [14] of -3 and a Change [15] of 33%. The APD60 [16] was 33, the APD60 [17] was 75 and the APD60 [18] was 17.

CN(CCNc1nc2ccccc2n1C)S(=O)(=O)c1ccc(NS(C)(=O)=O)cc1.Cl gave an APD60 [19] of 67, a Vmax [14] of 1 and a Vmax [20] of 6. It also gave an APD60 [21] of 19.

Compound CN(CCNS(=O)(=O)c1ccc(NS(C)(=O)=O)cc1)c1nc2ccccc2n1C.Cl has an APD60 [19] of 50 and an APD60 [21] of 16.

In the case of CN(CCN(C)c1ccc2ccccc2n1)C(=O)c1ccc(NS(C)(=O)=O)cc1, the APD60 [3] is reported as 36 and the APD60 [8] is reported as 17.

In the case of CS(=O)(=O)Nc1ccc(S(=O)(=O)N2CCNc3nc4ccccc4n3CC2)cc1, the APD60 [3] is reported as 42 and the APD60 [8] is reported as 24.

For CS(=O)(=O)Nc1ccc(S(=O)(=O)NCCNc2ncccn2)cc1, the APD60 [3] was 24 and the APD60 [8] was -4.

Compound Cl.Cn1c(N2CCN(S(=O)(=O)c3ccc(NS(C)(=O)=O)cc3)CC2)nc2ccccc21 has an APD60 [19] of 57, a Change [22] of 3% and a Change [23] of 25%. It also gave a Change [24] of 2%, a Change [25] of 13% and a Change [26] of 2%. The Change [27] was -4%, the Change [28] was 22% and the Change [29] was 3%. The Change [30] was -17%, the Change [31] was -37% and the Change [32] was -3%. It also gave a Change [33] of 40% and an APD60 [21] of 36.
